{
  "source": "ChEMBL document CHEMBL4689842",
  "about": "“EUbOPEN Chemogenomics Library wave 1” (2021)",
  "tested_on": "U2OS",
  "test": "Multiplex assay against U2OS",
  "type": "toxicity, cell-based",
  "details": "human",
  "outline": "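Live cells carried four stains from seeding: Hoechst33342, BioTracker Green Microtubule Cytoskeleton Dye, MitoTracker Red and Annexin V Alexa Fluor 680. They were imaged on a CQ1 microscope at 37°C and 5% CO2 after compound addition. Using CellPathfinder machine-learning gating, cells were split into Hoechst high-intensity objects or normal cells, normal cells into healthy, pyknosed or fragmented nuclei, and pyknosed cells into mitotic or apoptotic; tubulin, mitochondrial-mass and membrane-permeability phenotypes are per cents of healthy-nucleus cells.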",
  "key": {"[1]": {"details": "12 h, 1 µM, compound concentration 1 uM, replicate 1"}, "[2]": {"details": "12 h, 1 µM, compound concentration 1 uM, replicate 2"}, "[3]": {"details": "12 h, 10 µM, compound concentration 10 uM, replicate 1"}, "[4]": {"details": "12 h, 10 µM, compound concentration 10 uM, replicate 2"}, "[5]": {"details": "24 h, 1 µM, compound concentration 1 uM, replicate 1"}, "[6]": {"details": "24 h, 1 µM, compound concentration 1 uM, replicate 2"}, "[7]": {"details": "24 h, 10 µM, compound concentration 10 uM, replicate 1"}, "[8]": {"details": "24 h, 10 µM, compound concentration 10 uM, replicate 2"}},
  "data": [
    {"smiles": "COc1ccc(S(=O)(=O)N(CCO)c2ccccc2CN(C)C/C=C/c2ccc(Cl)cc2)cc1.O=P(O)(O)O", "values": [
      {"measurement": "Population Apoptotic (%)", "setting": "[1]", "value": 57, "unit": "%"},
      {"measurement": "Population Healthy Nuclei (%)", "setting": "[1]", "value": 77, "unit": "%"},
      {"measurement": "Population Hoechst High Intensity Objects (%)", "setting": "[1]", "value": 2, "unit": "%"},
      {"measurement": "Population Membrane Permeable-Phenotype (%)", "setting": "[1]", "value": 62, "unit": "%"},
      {"measurement": "Population Mitochondria Different-Phenotype (%)", "setting": "[1]", "value": 91, "unit": "%"},
      {"measurement": "Population Mitotic Cells (%)", "setting": "[1]", "value": 42, "unit": "%"},
      {"measurement": "Population Normal (%)", "setting": "[1]", "value": 97, "unit": "%"},
      {"measurement": "Population Pyknosed Nuclei (%)", "setting": "[1]", "value": 13, "unit": "%"},
      {"measurement": "Total Cell Count", "setting": "[1]", "value": 95},
      {"measurement": "Population Apoptotic (%)", "setting": "[2]", "value": 84, "unit": "%"},
      {"measurement": "Population Fragmented Nuclei (%)", "setting": "[2]", "value": 9, "unit": "%"},
      {"measurement": "Population Healthy Nuclei (%)", "setting": "[2]", "value": 74, "unit": "%"},
      {"measurement": "Population Hoechst High Intensity Objects (%)", "setting": "[2]", "value": 8, "unit": "%"},
      {"measurement": "Population Membrane Permeable-Phenotype (%)", "setting": "[2]", "value": 85, "unit": "%"},
      {"measurement": "Population Mitochondria Different-Phenotype (%)", "setting": "[2]", "value": 100, "unit": "%"},
      {"measurement": "Population Mitotic Cells (%)", "setting": "[2]", "value": 15, "unit": "%"},
      {"measurement": "Population Normal (%)", "setting": "[2]", "value": 91, "unit": "%"},
      {"measurement": "Population Pyknosed Nuclei (%)", "setting": "[2]", "value": 15, "unit": "%"},
      {"measurement": "Population Tubulin-Different-Phenotype (%)", "setting": "[2]", "value": 100, "unit": "%"},
      {"measurement": "Total Cell Count", "setting": "[2]", "value": 118},
      {"measurement": "Population Apoptotic (%)", "setting": "[3]", "value": 57, "unit": "%"},
      {"measurement": "Population Fragmented Nuclei (%)", "setting": "[3]", "value": 11, "unit": "%"},
      {"measurement": "Population Healthy Nuclei (%)", "setting": "[3]", "value": 81, "unit": "%"},
      {"measurement": "Population Hoechst High Intensity Objects (%)", "setting": "[3]", "value": 5, "unit": "%"},
      {"measurement": "Population Membrane Permeable-Phenotype (%)", "setting": "[3]", "value": 47, "unit": "%"},
      {"measurement": "Population Mitochondria Different-Phenotype (%)", "setting": "[3]", "value": 20, "unit": "%"},
      {"measurement": "Population Mitotic Cells (%)", "setting": "[3]", "value": 42, "unit": "%"},
      {"measurement": "Population Normal (%)", "setting": "[3]", "value": 94, "unit": "%"},
      {"measurement": "Population Pyknosed Nuclei (%)", "setting": "[3]", "value": 7, "unit": "%"},
      {"measurement": "Population Tubulin-Different-Phenotype (%)", "setting": "[3]", "value": 28, "unit": "%"},
      {"measurement": "Total Cell Count", "setting": "[3]", "value": 170},
      {"measurement": "Population Apoptotic (%)", "setting": "[4]", "value": 0, "unit": "%"},
      {"measurement": "Population Fragmented Nuclei (%)", "setting": "[4]", "value": 10, "unit": "%"},
      {"measurement": "Population Healthy Nuclei (%)", "setting": "[4]", "value": 89, "unit": "%"},
      {"measurement": "Population Hoechst High Intensity Objects (%)", "setting": "[4]", "value": 16, "unit": "%"},
      {"measurement": "Population Membrane Permeable-Phenotype (%)", "setting": "[4]", "value": 33, "unit": "%"},
      {"measurement": "Population Mitochondria Different-Phenotype (%)", "setting": "[4]", "value": 16, "unit": "%"},
      {"measurement": "Population Mitotic Cells (%)", "setting": "[4]", "value": 0, "unit": "%"},
      {"measurement": "Population Normal (%)", "setting": "[4]", "value": 83, "unit": "%"},
      {"measurement": "Population Pyknosed Nuclei (%)", "setting": "[4]", "value": 0, "unit": "%"},
      {"measurement": "Population Tubulin-Different-Phenotype (%)", "setting": "[4]", "value": 12, "unit": "%"},
      {"measurement": "Total Cell Count", "setting": "[4]", "value": 88},
      {"measurement": "Population Apoptotic (%)", "setting": "[5]", "value": 69, "unit": "%"},
      {"measurement": "Population Fragmented Nuclei (%)", "setting": "[5]", "value": 14, "unit": "%"},
      {"measurement": "Population Healthy Nuclei (%)", "setting": "[5]", "value": 63, "unit": "%"},
      {"measurement": "Population Hoechst High Intensity Objects (%)", "setting": "[5]", "value": 3, "unit": "%"},
      {"measurement": "Population Membrane Permeable-Phenotype (%)", "setting": "[5]", "value": 84, "unit": "%"},
      {"measurement": "Population Mitochondria Different-Phenotype (%)", "setting": "[5]", "value": 100, "unit": "%"},
      {"measurement": "Population Mitotic Cells (%)", "setting": "[5]", "value": 30, "unit": "%"},
      {"measurement": "Population Normal (%)", "setting": "[5]", "value": 96, "unit": "%"},
      {"measurement": "Population Pyknosed Nuclei (%)", "setting": "[5]", "value": 21, "unit": "%"},
      {"measurement": "Population Tubulin-Different-Phenotype (%)", "setting": "[5]", "value": 100, "unit": "%"},
      {"measurement": "Total Cell Count", "setting": "[5]", "value": 125},
      {"measurement": "Population Apoptotic (%)", "setting": "[6]", "value": 95, "unit": "%"},
      {"measurement": "Population Fragmented Nuclei (%)", "setting": "[6]", "value": 16, "unit": "%"},
      {"measurement": "Population Healthy Nuclei (%)", "setting": "[6]", "value": 58, "unit": "%"},
      {"measurement": "Population Hoechst High Intensity Objects (%)", "setting": "[6]", "value": 8, "unit": "%"},
      {"measurement": "Population Membrane Permeable-Phenotype (%)", "setting": "[6]", "value": 94, "unit": "%"},
      {"measurement": "Population Mitochondria Different-Phenotype (%)", "setting": "[6]", "value": 98, "unit": "%"},
      {"measurement": "Population Mitotic Cells (%)", "setting": "[6]", "value": 4, "unit": "%"},
      {"measurement": "Population Normal (%)", "setting": "[6]", "value": 91, "unit": "%"},
      {"measurement": "Population Pyknosed Nuclei (%)", "setting": "[6]", "value": 24, "unit": "%"},
      {"measurement": "Population Tubulin-Different-Phenotype (%)", "setting": "[6]", "value": 98, "unit": "%"},
      {"measurement": "Total Cell Count", "setting": "[6]", "value": 137},
      {"measurement": "Population Apoptotic (%)", "setting": "[7]", "value": 62, "unit": "%"},
      {"measurement": "Population Fragmented Nuclei (%)", "setting": "[7]", "value": 5, "unit": "%"},
      {"measurement": "Population Healthy Nuclei (%)", "setting": "[7]", "value": 87, "unit": "%"},
      {"measurement": "Population Hoechst High Intensity Objects (%)", "setting": "[7]", "value": 2, "unit": "%"},
      {"measurement": "Population Membrane Permeable-Phenotype (%)", "setting": "[7]", "value": 26, "unit": "%"},
      {"measurement": "Population Mitochondria Different-Phenotype (%)", "setting": "[7]", "value": 13, "unit": "%"},
      {"measurement": "Population Mitotic Cells (%)", "setting": "[7]", "value": 37, "unit": "%"},
      {"measurement": "Population Normal (%)", "setting": "[7]", "value": 97, "unit": "%"},
      {"measurement": "Population Pyknosed Nuclei (%)", "setting": "[7]", "value": 6, "unit": "%"},
      {"measurement": "Population Tubulin-Different-Phenotype (%)", "setting": "[7]", "value": 22, "unit": "%"},
      {"measurement": "Total Cell Count", "setting": "[7]", "value": 173},
      {"measurement": "Population Apoptotic (%)", "setting": "[8]", "value": 16, "unit": "%"},
      {"measurement": "Population Fragmented Nuclei (%)", "setting": "[8]", "value": 4, "unit": "%"},
      {"measurement": "Population Healthy Nuclei (%)", "setting": "[8]", "value": 85, "unit": "%"},
      {"measurement": "Population Hoechst High Intensity Objects (%)", "setting": "[8]", "value": 8, "unit": "%"},
      {"measurement": "Population Membrane Permeable-Phenotype (%)", "setting": "[8]", "value": 17, "unit": "%"},
      {"measurement": "Population Mitochondria Different-Phenotype (%)", "setting": "[8]", "value": 26, "unit": "%"},
      {"measurement": "Population Mitotic Cells (%)", "setting": "[8]", "value": 83, "unit": "%"},
      {"measurement": "Population Normal (%)", "setting": "[8]", "value": 91, "unit": "%"},
      {"measurement": "Population Pyknosed Nuclei (%)", "setting": "[8]", "value": 9, "unit": "%"},
      {"measurement": "Population Tubulin-Different-Phenotype (%)", "setting": "[8]", "value": 11, "unit": "%"},
      {"measurement": "Total Cell Count", "setting": "[8]", "value": 83}
    ]}
  ]
}
